Data taken from ChEMBL document CHEMBL4706729, “Discovery of the First Orally Available, Selective K1.1 Inhibitor: In Vitro and In Vivo Activity of an Oxadiazole Series” (ACS Med Chem Lett, 2021).

Assays:
[1] = Clearance in CD-1 mouse at 0.5 mg/kg, iv; type: ADME, organism-based; conditions: in vivo
Procedure, shortened: (§1)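 CD-1 mice given a single 0.5 mg/kg IV dose in 10% DMSO, 10% Solutol, 80% water. Clearance, Vdss and half-life derived from plasma concentration–time data.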

[2] = Metabolic stability in human liver microsomes assessed as intrinsic clearance
[3] = Volume of distribution at steady state in CD-1 mouse at 0.5 mg/kg, iv; type: ADME, organism-based; conditions: in vivo, read-out: Vdss; procedure, shortened: as §1
[4] = Free drug concentration in mouse brain harboring Kcnt1 L/L mutant at 30 mg/kg, sc; type: ADME, organism-based; conditions: in vivo
[5] = Lipophilicity, log D of compound; type: physicochemical; conditions: octanol/water
[6] = Half life in CD-1 mouse at 0.5 mg/kg, iv; type: ADME, organism-based; conditions: in vivo; procedure, shortened: as §1
[7] = Oral bioavailability in CD-1 mouse at 30 mg/kg; type: ADME, organism-based; conditions: in vivo
[8] = Free drug concentration in wildtype CD-1 mouse brain at 150 mg/kg, sc; conditions: in vivo

Structure (SMILES)	CLint [2] [µL/min/mg]	logD [5]	further results
COc1cc(-c2noc([C@H](C)NC(=O)c3cc(C(F)(F)F)nn3C)n2)cc(C)n1	10	4.4	–
COCc1cc(-c2noc([C@H](C)NC(=O)c3cc(C(F)(F)F)nn3C)n2)ccn1	< 9.6	3	–
C[C@H](NC(=O)c1cc(C(F)(F)F)nn1C)c1nc(-c2ccnc(C3CC3)c2)no1	< 9.6	4.1	–
COC(C)(C)c1cc(-c2noc([C@H](C)NC(=O)c3cc(C(F)(F)F)nn3C)n2)ccn1	21	3.8	–
C[C@H](NC(=O)c1cc(C(F)(F)F)nn1C)c1nc(-c2ccnc(N3CCCC3)c2)no1	48	4.2	–
COc1cc(-c2noc([C@H](C)NC(=O)c3cc(C(F)(F)F)nn3C)n2)ccn1	< 9.6	3.4	–
C[C@H](NC(=O)c1cc(C(F)(F)F)nn1C)c1nc(-c2ccnc(N(C)C)c2)no1	56	3.9	–

Further lines, with some results ahead:

CLint [2] [µL/min/mg]	logD [5]	Structure (SMILES)	further results
< 9.6	3.6	C[C@H](NC(=O)c1cc(C(F)(F)F)nn1C)c1nc(-c2ccnc(C(F)(F)F)c2)no1	clearance [1]: 2 mL/min/kg; Vd [3]: 1.88 L/kg; Drug uptake(free) [4]: 270 nM; half-life [6]: > 20 h; bioavailability [7]: 100%; Drug uptake [8]: 1204 nM
< 9.6	3.4	C[C@H](NC(=O)c1cc(C(F)(F)F)nn1C)c1nc(-c2ccnc(C(F)F)c2)no1	–
< 9.6	3.3	Cc1cc(-c2noc([C@H](C)NC(=O)c3cc(C(F)(F)F)nn3C)n2)ccn1	–
28	3.4	CNc1cc(-c2noc([C@H](C)NC(=O)c3cc(C(F)(F)F)nn3C)n2)ccn1	–
